Bioassay records: PubChem, Sanford-Burnham Center for Chemical Genomics
Shown are actives, neighbours in structure and some others; about 1.4% of the full set was active somewhere.
A3G deaminase: blocks human APOBEC3G single-stranded DNA deamination; inhibition, % at 20 µM; hit rate 0.28% among 330,000; Q9HC16; recombinant A3G, ssDNA deamination FAM/TAMRA fluorescence;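 active = inhibition of at least 40% at 20 µM, with no more than 30% in the related APOBEC3A deaminase screen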;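 also: plate controls were DMSO wells with A3G for no effect and wells lacking A3G enzyme for full effect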
Target sequence (Q9HC16 whole entry, looked up): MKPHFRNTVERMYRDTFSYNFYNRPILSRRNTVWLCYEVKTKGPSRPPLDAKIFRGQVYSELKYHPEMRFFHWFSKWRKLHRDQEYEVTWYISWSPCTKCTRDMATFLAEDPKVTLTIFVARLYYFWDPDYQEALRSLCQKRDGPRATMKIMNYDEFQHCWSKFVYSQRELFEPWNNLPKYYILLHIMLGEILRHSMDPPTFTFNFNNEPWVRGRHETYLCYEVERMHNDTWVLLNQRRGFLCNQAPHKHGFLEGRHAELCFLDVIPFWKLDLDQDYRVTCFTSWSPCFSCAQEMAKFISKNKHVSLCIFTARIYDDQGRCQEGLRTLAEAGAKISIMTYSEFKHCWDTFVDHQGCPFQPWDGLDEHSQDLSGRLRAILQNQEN
PfGluPho inh: PfG6PD (Plasmodium falciparum) enzyme inhibition | PfGluPho enzyme, NADPH resazurin-diaphorase fluorescence | inhibition, % at 20 µM | hit rate 0.78% among 350,000 | AID 504690;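 active = inhibition reaching at least a set limit at 20 µM in the primary screen, cut at about 59% in these data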;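 also: 0% = DMSO wells with substrate and 100% = DMSO wells lacking glucose-6-phosphate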
A3A deaminase: blocks human APOBEC3A ssDNA deamination | P31941 | recombinant A3A, FAM/TAMRA ssDNA deamination fluorescence | inhibition, % at 20 µM | hit rate 0.41% among 330,000;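 active = at least 40% inhibition at 20 µM here, with at most 30% in a related deaminase screen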;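 also: plate controls were A3A with DMSO for no effect and wells lacking A3A enzyme for full effect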
HKDC1 inhibitor: HKDC1 (human) hexokinase inhibition; recombinant HKDC1, G6PDH/diaphorase resazurin coupled fluorescence; inhibition, % at 20 µM; hit rate 0.16% among 340,000; AID 493160;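 active = inhibition above about 35% when tested at 20 µM, limit read from the data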;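 also: plate controls were DMSO wells with enzyme for no effect and DMSO wells lacking enzyme for full effect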
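Material: recombinant HKDC1 hexokinase; Amount: HKDC1 at 5 µg/mL; Medium: Tris pH 8.0 buffer with MgCl2, Tween-20, BSA, BME; Schedule: 90 min reaction incubation at room temperature, dark; Technique: coupled resazurin fluorescence, excitation 525 nm, emission 613 nm.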
iPSC survival up: hiPSC single-cell survival enhancement | hit rate 0.044% among 360,000 | ATPlite luminescence; 100% = ROCK inhibitor wells, 0% = DMSO | survival enhancement, % at 20 µM | AID 602274; in the data active = survival enhancement above about 18%;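 also: cells exposed to compounds for 16 hours before the ATP read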
APOBEC3A confirm: APOBEC3A (human) deaminase inhibition, confirmed; shares compounds with A3A deaminase; recombinant A3A, ssDNA deaminase UDG fluorescence assay; inhibition, % at 20 µM; hit rate 63% among 1,400; AID 493151;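 active = inhibition reaching a set limit, 80% of the first screen's cutoff, at 20 µM in any replicate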;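 also: plate controls were DMSO wells with A3A for no effect and wells lacking A3A enzyme for full effect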
UDG A3A counter: UDG inhibition in APOBEC3A counter-screen; shares compounds with A3A deaminase; UDG counterscreen, FAM/TAMRA uracil oligo fluorescence; inhibition, % at 20 µM; 1,000 tested, under 10 active; AID 504714; call rule not given here
APOBEC3G confirm: APOBEC3G (human) deaminase inhibition, confirmed; shares compounds with A3G deaminase; recombinant A3G ssDNA deaminase, UDG/FAM-TAMRA fluorescence; inhibition, % at 20 µM; hit rate 72% among 890;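 active = inhibition reaching a set limit in any replicate at 20 µM, the limit being 80% of the first screen's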
UDG ctr A3G: inhibits E. coli UDG, flagging false APOBEC3G inhibitors. UDG counterscreen, FAM/TAMRA oligo fluorescence. AID 504715. shares compounds with A3G deaminase. 710 tested, under 10 active. inhibition, % at 20 µM;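 active = compounds giving 40% or more inhibition at 20 µM in any one of the three replicates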;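 also: plate controls were DMSO wells with UDG and oligo for no effect and DMSO wells lacking both for full effect; inhibitors lower the FAM signal released by uracil excision and alkaline cleavage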
Target sequence (P12295 whole entry, looked up): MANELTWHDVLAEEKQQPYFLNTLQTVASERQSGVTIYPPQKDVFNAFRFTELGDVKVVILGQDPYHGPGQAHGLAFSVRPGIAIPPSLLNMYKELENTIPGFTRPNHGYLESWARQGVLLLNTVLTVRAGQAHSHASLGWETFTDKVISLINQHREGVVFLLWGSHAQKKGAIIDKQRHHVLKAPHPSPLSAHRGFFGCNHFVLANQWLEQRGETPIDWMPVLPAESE
HKDC1 act conf: confirmation of human HKDC1 activators | shares compounds with HKDC1 inhibitor | recombinant HKDC1, G6PDH/diaphorase resazurin fluorescence; active compounds read low | AID 504708 | inhibition, % at 20 µM | hit rate 14% among 740;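 active = inhibition at or below a set negative limit, negative inhibition meaning the enzyme was activated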
Starred values were filed as active, the others as inactive; x = no result given.

SMILES	A3G deaminase	PfGluPho inh	A3A deaminase	HKDC1 inhibitor	iPSC survival up	HKDC1 act conf	others
O=C(Cc1ccccc1)OCC(=O)c1ccccc1	1	0	-1	0	-1	x
COc1ccc2[nH]cc(CCN=C(N)N)c2c1	14	1	54*	1	3	x	APOBEC3A confirm=28*;UDG A3A counter=-2
Nc1c(Br)cc2c3c(cccc13)-c1ccccc1-2	x	125*	x	70*	x	51
CCN(CC)CCNC(=O)c1c(O)c2ccccc2n(Cc2ccccc2)c1=O	-6	9	-6	-4	-1	x
C/C(=N\NC(=O)c1ccccc1)c1c(O)n(Cc2ccccc2)c(=O)[nH]c1=O	-6	-27	1	-4	0	x
CCn1c(NN=O)nc2ccccc21	58*	8	-1	-16	0	x	APOBEC3G confirm=14;UDG ctr A3G=-1
Cc1ccccc1N1C(=O)NC(=O)/C(=C\c2ccc3c(c2)CCCN3Cc2ccccc2)C1=O	0	16	3	35*	-1	13
O=C1C=CC(=O)C2C1C1(Cl)C(Cl)=C(Cl)C2(Cl)C1(Cl)Cl (stereo not drawn)	x	8	x	1	-2	x
CCOC(=O)c1c(-n2c(C)cc(C=C3C(=O)NC(=S)NC3=O)c2C)sc2c1CCCC2	49	-39	35	59*	5	61
C[C@@H]1COc2cccc(N3CCN(C)CC3)c2S(=O)(=O)N1	x	x	x	x	0	x
CCCCCn1c(=O)c(C(=O)Nc2ncccc2C)c(O)c2ccccc21	2	-25	-7	-6	-1	x
CC[C@H](C)/C=C(C)/C=C/C1=CC2=C(Cl)C(=O)[C@](C)(OC(C)=O)C(=O)C2=CO1	3	18	7	59*	-1	36
CN1C(=O)NC(=O)C(N=Nc2ccc(Cl)cc2)C1=O (stereo not drawn)	x	9	x	-3	-3	x
NC(N)=Nc1ccc2[nH]c3c(c2c1)C[C@@]1(O)[C@H]2Cc4ccc(O)c5c4[C@@]1(CCN2CC1CC1)[C@H]3O5	84*	97*	16	1	-2	x	APOBEC3G confirm=97*;UDG ctr A3G=-1
O=C1C2CC(CN3CCCCC23)C2CCCCN12 (stereo not drawn)	x	x	x	x	-1	x
CCOc1cc(C=C2C(=O)NC(=S)NC2=O)ccc1O	x	17	x	2	3	x
CCN(CC)CCCNC(=O)c1c(O)c2ccccc2n(Cc2ccccc2)c1=O	-2	40	2	83*	-2	-37*
C[C@H]1CN([C@@H](C)CO)C(=O)CCCn2nncc2CO[C@H]1CN(C)C(=O)Oc1ccc2ccccc2c1	x	-12	x	x	0	x
O=C1C2CCCN2C(c2cccs2)N1c1ccccn1 (stereo not drawn)	89*	0	0	0	0	x	APOBEC3G confirm=16;UDG ctr A3G=-3
NC(Cc1ccccc1Cl)c1nn[nH]n1 (stereo not drawn)	x	-1	x	x	4	x
C=Cc1ccc(Cn2c(C(=O)O)c(C=O)c3ccccc32)cc1	5	-6	74*	4	0	x	APOBEC3A confirm=17
Cc1ccccc1-c1ccc2n1Cc1cnnn1-c1ccccc1-2	x	4	x	2	0	x
c1ccc2c(c1)-c1cccc3cccc-2c13	4	30	1	5	3	x
COc1cc2c(cc1OC)-c1c3c(cc4c1[C@@H](C2)N(C)CC4)OCO3	45*	46	26	21	-4	x	APOBEC3G confirm=24
CC(=O)OC1N=C(c2ccccc2)c2cc(Br)ccc2NC1=O (stereo not drawn)	-7	-5	30	1	-3	x
SMILES	A3G deaminase	PfGluPho inh	A3A deaminase	HKDC1 inhibitor	iPSC survival up	HKDC1 act conf	others
CC(=NNC(=S)N1CC2CCC(CC2)C1)c1nccs1	x	29	x	-43	-2	-42*
Nc1cc2nc3ccccc3nc2cc1N	48*	39	18	20	0	x	APOBEC3G confirm=25*;UDG ctr A3G=0
CCOP(=S)(OCC)Oc1ccc2c(C)c(Cl)c(=O)oc2c1	x	15	x	-7	3	x
C/C(=N\Nc1cccc2ccccc12)c1c(O)n(Cc2ccccc2)c(=O)[nH]c1=O	41*	4	-7	14	1	x	APOBEC3G confirm=16;UDG ctr A3G=-5
Cn1c(O)c(/C=C2\N=c3ccccc3=C2CCNC(=S)NC2CC2)c(=O)n(C)c1=O	10	47	-3	10	0	x
OCC1CO1 (stereo not drawn)	-2	-5	-1	-6	-3	x
O=c1nc(/C=C/c2ccc(Cl)cc2Cl)cc(C(F)(F)F)[nH]1	2	-6	-4	35*	0	6
COc1cccc(N2C(=O)NC(=O)/C(=C/c3ccc4c(c3)Cc3ccccc3-4)C2=O)c1	2	10	6	8	1	x
CS(=O)(=O)c1ccc(C2=C(CNC(=O)c3nccs3)[C@H]3CC[C@@H](C2)N3CCOc2ccccc2)cc1	x	0	x	x	0	x
CC1CCC(C)(NS(=O)(=O)OCC(Cl)(Cl)Cl)CC1 (stereo not drawn)	-3	3	-1	38*	-1	-30
O=C1N[C@@H](Cc2ccccc2)C(=O)N2[C@H]1C[C@H]1c3ccccc3N(OOSc3ccccc3)[C@H]12	-5	23	-3	5	1	x
O=C1NC(=O)N(CCc2ccc(F)cc2)C(=O)/C1=C/c1ccco1	27	26	74*	9	0	x	APOBEC3A confirm=52*;UDG A3A counter=6
Nc1c2c(nc3ccccc13)CCN(Cc1ccccc1)C2	-8	-4	-4	9	0	x
COc1cc(O)cc2c1cc([N+](=O)[O-])c1c(C(=O)O)cc3c(c12)OCO3	4	42	7	36*	-1	33
Cc1ccc(N2C(=O)NC(=O)/C(=C\c3cc(C)n(-c4sc5c(c4C#N)CCCC5)c3C)C2=O)cc1	4	22	2	66*	-4	77
COc1ccc(CN2C(=O)NC(=O)/C(=C\c3ccco3)C2=O)cc1	26	27	47*	10	1	x	APOBEC3A confirm=62*;UDG A3A counter=2
O=C(NC1CCCCC1)N1Cc2cc(-c3ccccc3)ccc2-n2nncc2C1	x	x	x	x	-2	x
C#CC(CC)(CC)NC(=O)Nc1ccc(OCC)cc1	5	-7	6	-10	-1	x
